Legend:
Assay type in all cases: functional
[1] = Antioxidant activity assessed as DPPH radical scavenging activity incubated for 30 mins under dark condition by microplate reader analysis
In short: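 The radical solution is made from […] methanol solution and mixed with sample dissolved in methanol (ultrasonication at 40 °C). Incubation is 30 min dark at room temperature with read-out at A519. % scavenging vs no-sample blank; IC50 (final concentration giving 50% scavenging) from dose–response curve by linear regression, mean ± SD (n = 3).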

[2] = Antioxidant activity assessed as ABTS radical cation scavenging activity incubated for 10 mins under dark condition by microplate reader analysis
In short: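 ABTS˙+ is generated from 7.4 mM (NH4)2ABTS and 2.6 mM K2S2O8 solutions mixed 1:1 and kept dark at 27 °C for 12 h. It is diluted about 1:20 with water, then mixed with methanolic samples for 10 min dark at 27 °C and read at A734. % scavenging vs no-sample blank; IC50 from dose–response curve by linear regression, mean ± SD (n = 3).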

[3] = Antioxidant activity assessed as oxygen scavenging activity measured every 30 sec for 5 min by UV-vis spectrophotometer analysis
In short: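 Superoxide generation uses pyrogallol autoxidation: sample plus pyrogallol (60 mM stock in 1 mM HCl) in 0.05 M Tris-HCl, pH 7.4. A325 is recorded every 30 s for 5 min. Scavenging comes from the absorbance increase over 5 min relative to no-sample control; IC50 from dose–response curve, mean ± SD (n = 3).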

HT-22 [4] = assay: Antioxidant activity in mouse HT-22 cells assessed as OH scavenging activity by chromogenic analysis; set-up: concentration or dose not given beside the values
HT-22 [5] = assay: Antioxidant activity in mouse HT-22 cells assessed as OH scavenging activity measured for 24 hrs by CCK-8 analysis
In short: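 HT22 cells are grown in DMEM/10% FBS at 37 °C, 5% CO2, seeded at 1 × 10^4 per well and left to adhere for 24 h. They are pretreated with sample at 50 μM final for 24 h (model group: medium), then exposed to Fenton reagent (200 μM H2O2 + 200 μM FeCl2) for 24 h. Medium is removed and CCK-8 added for 2 h; survival from A450, five wells per sample.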

IC50 [1] [µM]	IC50 [2] [µM]	IC50 [3] [µM]	SMILES	Activity (HT-22 [4]) [%]	Activity (HT-22 [5]) [%]
1230	10.2	88.8	O=c1c(-c2ccc(O)cc2)coc2cc(O)cc(O)c12 [GENISTEIN]	36.39	68.54
15.5	4.73	81.6	O=c1c(O)c(-c2ccc(O)cc2)oc2cc(O)cc(O)c12 [KAEMPFEROL]	74.46	69.4

The remaining lines, values behind:

SMILES	IC50 [1] [µM]	IC50 [2] [µM]	IC50 [3] [µM]	Activity (HT-22 [4]) [%]	Activity (HT-22 [5]) [%]
O=c1cc(-c2ccc(O)cc2)oc2cc(O)cc(O)c12 [APIGENIN]	2760	18.2	68.9	33.26	73.32
O=C1O[C@H]([C@@H](O)CO)C(O)=C1O [ASCORBIC ACID]				84.27	
O=C1C[C@@H](c2ccc(O)cc2)Oc2cc(O)cc(O)c21 [NARINGENIN]	1730	13	24.2	33.85	80.65
Cc1c(C)c2c(c(C)c1O)CCC(C)(C(=O)O)O2 (centres undefined) [TROLOX]	19.8	10.3	963		
